Test results taken from ChEMBL document CHEMBL1130354, “Bicyclo[2.2.1]heptane and 6,6-dimethylbicyclo[3.1.1]heptane derivatives: orally active, potent, and selective prostaglandin D2 receptor antagonists” (J Med Chem, 1997).

What was measured:
[1] = target: T1, Prostaglandin D2 receptor (Homo sapiens, UniProt Q13258); assay: Inhibition of cAMP formation evoked by the prostaglandin D2 receptor in human platelets; format: functional
T1 sequence (Q13258 whole entry): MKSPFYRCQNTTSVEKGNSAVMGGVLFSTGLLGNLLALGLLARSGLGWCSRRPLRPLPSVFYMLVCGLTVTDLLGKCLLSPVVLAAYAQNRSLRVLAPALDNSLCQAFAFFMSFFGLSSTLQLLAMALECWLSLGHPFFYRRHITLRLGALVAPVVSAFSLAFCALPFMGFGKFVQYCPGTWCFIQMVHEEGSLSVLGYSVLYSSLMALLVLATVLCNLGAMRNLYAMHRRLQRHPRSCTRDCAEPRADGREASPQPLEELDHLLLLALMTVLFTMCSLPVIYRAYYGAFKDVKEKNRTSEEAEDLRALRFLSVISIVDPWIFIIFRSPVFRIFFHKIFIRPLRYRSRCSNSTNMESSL
How it was run: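 Human platelets preincubated 10 min at 37 °C with graded compound concentrations in presence of IBMX, then stimulated 2 min with 0.1 μM PGD2; inhibition of cAMP formation measured, IC50 derived.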

[2] = target: T1, Prostaglandin D2 receptor; assay: Inhibition of [3H]PGD-2 specific binding to Prostaglandin D2 receptor from human platelet membranes
How it was run: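 Human platelet membranes incubated 60 min at 4 °C with 5 nM [3H]PGD2 and graded test compound concentrations; inhibition of specific binding measured, IC50 derived.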

[3] = target: Prostacyclin receptor (Homo sapiens, UniProt P43119); assay: Inhibition of cAMP formation by carbacyclin in Prostaglandin I2 receptor (IP) assay; format: functional
Prostacyclin receptor, sequence (P43119 whole entry): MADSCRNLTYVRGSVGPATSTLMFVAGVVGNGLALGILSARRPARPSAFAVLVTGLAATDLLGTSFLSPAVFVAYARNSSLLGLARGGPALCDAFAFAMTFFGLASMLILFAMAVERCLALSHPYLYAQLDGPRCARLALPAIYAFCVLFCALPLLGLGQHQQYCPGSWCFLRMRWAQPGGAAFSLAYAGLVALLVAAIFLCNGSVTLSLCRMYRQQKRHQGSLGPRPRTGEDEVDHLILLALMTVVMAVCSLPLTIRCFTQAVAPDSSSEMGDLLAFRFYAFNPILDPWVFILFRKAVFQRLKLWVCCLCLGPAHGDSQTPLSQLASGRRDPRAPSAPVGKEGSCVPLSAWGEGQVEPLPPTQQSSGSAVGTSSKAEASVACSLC
How it was run: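 Platelets (human) preincubated 10 min at 37 °C with graded compound levels plus IBMX, then exposed 2 min to 0.1 μM carbacyclin; cAMP formation inhibition read out; IC50 is mean of two or three measurements.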

[4] = target: T2, Thromboxane A2 receptor (Homo sapiens, UniProt P21731); assay: Inhibition of [3H]- (+)-S-145 specific binding to human platelet membranes in TXA2 receptor (TP) assay
T2 sequence (P21731 whole entry): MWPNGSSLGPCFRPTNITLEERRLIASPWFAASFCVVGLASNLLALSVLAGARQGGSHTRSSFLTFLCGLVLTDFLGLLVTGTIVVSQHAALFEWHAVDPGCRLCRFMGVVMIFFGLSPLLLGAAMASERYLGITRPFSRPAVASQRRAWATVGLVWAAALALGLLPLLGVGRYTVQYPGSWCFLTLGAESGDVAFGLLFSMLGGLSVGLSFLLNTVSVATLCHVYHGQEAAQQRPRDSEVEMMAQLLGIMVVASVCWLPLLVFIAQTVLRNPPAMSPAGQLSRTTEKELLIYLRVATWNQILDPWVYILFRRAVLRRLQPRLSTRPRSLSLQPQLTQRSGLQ
How it was run: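 Membranes from human platelets incubated 60 min at room temperature with 2 nM [3H](+)-S-145 plus graded compound concentrations; specific binding inhibition gives IC50.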

[5] = species: Cavia porcellus; assay: Dose required to inhibit 50% of antigen-induced increase in intranasal pressure; format: functional; conditions: po
How it was run: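 Oral dosing of actively sensitized guinea pigs 1 h before antigen challenge; rise in intranasal pressure recorded; dose giving 50% inhibition taken from dose–response data, n = 5–10 animals per point.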

[6] = system: Cavia porcellus; assay: Inhibition of antigen-induced increase in intranasal pressure in actively sensitized guinea pigs at 1 mg/kg (iv); format: functional
How it was run: (§1)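 Actively sensitized guinea pigs; compound given iv 10 min before antigen challenge; antigen-induced rise in intranasal pressure measured, percent inhibition reported as mean ± SEM, n = 5–10/group; Student's t-test versus control.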

[7] = system: Cavia porcellus; assay: Inhibition of increase in specific airway resistance by antigen inhalation in conscious guinea pigs (10 mg/kg); format: functional
How it was run: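 Conscious guinea pigs given compound po 1 h before antigen inhalation; increase in specific airway resistance measured; percent inhibition as mean ± SEM, n = 4–11 animals/group; Student's t-test versus control.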

[8] = species: Cavia porcellus; assay: Effect on antigen-induced increase in vascular permeability in conjunctiva of guinea pig which actively sensitized with ovalbumin; format: functional
How it was run: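 Guinea pigs actively sensitized with ovalbumin, challenged conjunctivally with antigen; increase in conjunctival microvascular permeability measured; ED50 from dose–response data, n = 3–10 animals per point.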

[9] = species: Cavia porcellus; assay: Effect on PGD2-induced increase in vascular permeability in conjunctiva of normal guinea pigs; format: functional
How it was run: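 Normal guinea pigs; conjunctival microvascular permeability increase induced by topical 0.1% PGD2; dose producing 50% inhibition derived from dose–response data, n = 3–10 animals per point.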

[10] = system: Cavia porcellus; assay: Inhibition of antigen-induced increase in intranasal pressure in actively sensitized guinea pigs at 3 mg/kg (iv); format: functional; how it was run: as §1

O=C(O)CCC/C=C\C[C@@H]1[C@H]2CC[C@H](C2)[C@H]1NS(=O)(=O)c1ccc(/N=N/c2ccccc2)cc1
IC50 [1]: 320 nM | IC50 [2]: 27 nM | IC50 [3]: > 10 µM | IC50 [4]: 1300 nM

CC1(C)[C@H]2C[C@H](C/C=C\CCCC(=O)O)[C@@H](NC(=O)c3ccccc3)[C@@H]1C2
IC50 [1]: 360 nM | IC50 [2]: 5200 nM | IC50 [3]: > 10 µM | IC50 [4]: 810 nM

CC1(C)[C@H]2C[C@H](C/C=C\CCCC(=O)O)[C@@H](NC(=O)c3csc4ccc(O)cc34)[C@@H]1C2
ED50 [5]: 2.1 mg/kg | IC50 [1]: 1 nM | inhibition in vivo at 1 mg/kg [6]: 78% | Inhibition [7]: 70% | ED50 [8]: 2 mg/kg | ED50 [9]: 0.12 mg/kg | IC50 [3]: > 10 µM | IC50 [4]: 96 nM

CC1(C)[C@H]2C[C@H](C/C=C\CCCC(=O)O)[C@@H](NC(=O)c3csc4cc(O)ccc34)[C@@H]1C2
IC50 [3]: > 10 µM | IC50 [4]: 410 nM

O=C(O)CCC/C=C\C[C@@H]1[C@H]2CC[C@H](C2)[C@H]1NS(=O)(=O)c1ccc2oc3ccccc3c2c1
ED50 [5]: 3.5 mg/kg | IC50 [1]: 70 nM | inhibition in vivo at 1 mg/kg [6]: 82% | IC50 [3]: 1.5 µM | IC50 [4]: 1700 nM

O=C(O)CCC/C=C\C[C@@H]1[C@H]2CC[C@H](C2)[C@H]1NC(=O)c1ccc(/N=N/c2ccccc2)cc1
IC50 [1]: > 1000 nM | IC50 [2]: 3000 nM | IC50 [3]: 1.4 µM

O=C(O)CCC/C=C\C[C@@H]1[C@H]2CC[C@H](C2)[C@H]1NS(=O)(=O)c1ccc(Oc2ccccc2)cc1
IC50 [1]: 780 nM | inhibition in vivo at 1 mg/kg [6]: 25% | IC50 [2]: 720 nM | IC50 [3]: > 10 µM | IC50 [4]: 1300 nM

COc1cc2c(cc1S(=O)(=O)N[C@@H]1[C@@H]3CC[C@@H](C3)[C@H]1C/C=C\CCCC(=O)O)oc1ccccc12
ED50 [5]: 2.2 mg/kg | IC50 [1]: 68 nM | inhibition in vivo at 1 mg/kg [6]: 80% | IC50 [2]: 27 nM | ED50 [8]: 6.6 mg/kg | ED50 [9]: 1.6 mg/kg | IC50 [3]: 5.9 µM | IC50 [4]: > 10000 nM

CC1(C)[C@H]2C[C@H](C/C=C\CCCC(=O)O)[C@@H](NS(=O)(=O)c3ccc4oc5ccccc5c4c3)[C@@H]1C2
IC50 [1]: > 1000 nM | IC50 [2]: 780 nM | IC50 [3]: > 10 µM | IC50 [4]: 240 nM

O=C(O)CCC/C=C\C[C@@H]1[C@H]2CC[C@H](C2)[C@H]1NS(=O)(=O)c1ccc2ccccc2c1
IC50 [1]: 420 nM | inhibition in vivo at 1 mg/kg [6]: 54% | IC50 [2]: 1200 nM | IC50 [3]: 8.9 µM | IC50 [4]: 670 nM

O=C(O)CCC/C=C\C[C@@H]1[C@H]2CC[C@H](C2)[C@H]1NS(=O)(=O)c1ccc(-c2ccccc2)cc1
IC50 [1]: 450 nM | inhibition in vivo at 3 mg/kg [10]: 39% | IC50 [2]: 600 nM | IC50 [3]: 5 µM | IC50 [4]: 1100 nM

CC1(C)[C@H]2C[C@H](C/C=C\CCCC(=O)O)[C@@H](NC(=O)c3cccc4ccsc34)[C@@H]1C2
IC50 [1]: 5.6 nM | IC50 [3]: > 10 µM | IC50 [4]: 210 nM

O=C(O)CCC/C=C\C[C@H]1[C@@H]2CC[C@@H](C2)[C@@H]1NS(=O)(=O)c1ccc2ccccc2c1
IC50 [1]: > 1000 nM | inhibition in vivo at 1 mg/kg [6]: 6% | IC50 [2]: 4900 nM | IC50 [3]: 3.3 µM | IC50 [4]: 0.13 nM

CC1(C)[C@H]2C[C@H](C/C=C\CCCC(=O)O)[C@@H](NC(=O)c3csc4ccccc34)[C@@H]1C2
IC50 [3]: > 10 µM | IC50 [4]: 380 nM

O=C(O)CCC/C=C\C[C@@H]1[C@H]2CC[C@H](C2)[C@H]1NS(=O)(=O)c1ccc2cc(-c3ccccc3)[nH]c2c1
ED50 [5]: 7.2 mg/kg | IC50 [1]: 120 nM | inhibition in vivo at 1 mg/kg [6]: 60% | IC50 [2]: 47 nM | IC50 [3]: > 10 µM | IC50 [4]: 1200 nM

CC1(C)[C@H]2C[C@H](C/C=C\CCCC(=O)O)[C@@H](NC(=O)c3ccc[nH]3)[C@@H]1C2
IC50 [1]: 64 nM | IC50 [2]: 32 nM | IC50 [3]: > 10 µM | IC50 [4]: 3100 nM

CC1(C)[C@H]2C[C@H](C/C=C\CCCC(=O)O)[C@@H](NC(=O)c3csc4ccc(F)cc34)[C@@H]1C2
ED50 [5]: 1 mg/kg | IC50 [1]: 1.8 nM | Inhibition [7]: 69% | ED50 [8]: 8.9 mg/kg | ED50 [9]: 3.5 mg/kg | IC50 [3]: > 10 µM | IC50 [4]: 430 nM

O=C(O)CCC/C=C\C[C@@H]1[C@H]2CC[C@H](C2)[C@H]1NS(=O)(=O)c1ccc(C#Cc2ccccc2)cc1
IC50 [1]: 250 nM | inhibition in vivo at 1 mg/kg [6]: 25% | IC50 [2]: 8.6 nM | IC50 [3]: > 10 µM | IC50 [4]: 280 nM

CC1(C)[C@H]2C[C@H](C/C=C\CCCC(=O)O)[C@@H](NC(=O)c3ccsc3)[C@@H]1C2
ED50 [5]: 5.1 mg/kg | IC50 [1]: 38 nM | inhibition in vivo at 1 mg/kg [6]: 77% | Inhibition [7]: 15% | IC50 [2]: 1600 nM | ED50 [8]: 9.5 mg/kg | ED50 [9]: 3.5 mg/kg | IC50 [3]: > 10 µM | IC50 [4]: 2100 nM

O=C(O)CCC/C=C\C[C@@H]1[C@H]2CC[C@H](C2)[C@H]1NS(=O)(=O)c1ccc2oc3cc([N+](=O)[O-])ccc3c2c1
IC50 [1]: 250 nM | IC50 [2]: 1100 nM | IC50 [3]: 4.5 µM

CC1(C)[C@H]2C[C@H](C/C=C\CCCC(=O)O)[C@@H](NC(=O)c3ccc(/N=N/c4ccccc4)cc3)[C@@H]1C2
IC50 [1]: 380 nM | IC50 [2]: 540 nM | IC50 [3]: > 10 µM | IC50 [4]: 150 nM

CC1(C)[C@H]2C[C@H](C/C=C\CCCC(=O)O)[C@@H](NC(=O)c3ccc4oc5ccccc5c4c3)[C@@H]1C2
IC50 [1]: 220 nM | IC50 [2]: 32 nM | IC50 [3]: 7.5 µM | IC50 [4]: 270 nM

CC1(C)[C@H]2C[C@H](C/C=C\CCCC(=O)O)[C@@H](NS(=O)(=O)c3ccc(/N=N/c4ccccc4)cc3)[C@@H]1C2
IC50 [1]: > 1000 nM | IC50 [2]: 1300 nM | IC50 [3]: 3.4 µM | IC50 [4]: 740 nM
